# Source: PubChem BioAssay
# L major viab: reduces viability of Leishmania major promastigotes | resazurin fluorescence viability | inhibition, % at 10 µM | hit rate 9% among 200,000 | AID 1063; in the data active means inhibition above about 50%;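 further: promastigotes grown with compound for 44 hours at 28 °C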
# Dynein transport: blocks dynein driven cargo transport along microtubules | hit rate 0.47% among 220,000 | 3617.4 mouse cells, GR-EGFP nuclear translocation imaging; test concentration mostly 20 µM; stimulated with dexamethasone, 1 µM; hits give low values | z-score, hits read low;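 active means plate z-score of nuclear minus cytoplasmic receptor signal below a set negative limit, without overly bright fluorescence or cell loss, cut at about -3.5 in these data, passing the limit was not always enough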;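 further: z-score of nuclear minus cytoplasmic ring GR-EGFP intensity difference per well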
#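 Schedule: 48 h induction, then 1 h compound, then 30 min agonist, 37 °C. Buffer or medium: tetracycline-free induction medium containing charcoal-stripped FBS. Reagent: 1.0 µM final dexamethasone stimulus. Evaluation: nuclear versus cytoplasmic GR-EGFP signal, averaged per well. Signal: high-content fluorescence imaging after fixation.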
# HCT116 bCat-KO: beta-catenin-lacking colon tumor cell growth suppression. HCT116 beta-catenin knockout viability, CellTiter-Glo, 60 h; hits give low values. viability, % at 10 µM. AID 818. hit rate 1.5% among 140,000;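 active means viability at or under a set limit, the compound median less 4 SD, cut at about 6% in these data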
# HCT116 PTEN-null: suppresses growth of cells with PTEN deletion; HCT116 PTEN-null viability, CellTiter-Glo, 60 h; hits give low values; viability, % at 10 µM; hit rate 1.2% among 140,000;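 active means viability at or below a set limit, 4 SD under the median of all tested compounds, cut at about 3.7% in these data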;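 further: PTEN knockout HCT116 line with beta catenin targeted HCT116 as companion control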
# Autophagy HCS: alters autophagy in cells | MEF GFP-LC3 puncta imaging; test concentration mostly 10 µM | calls only at 10 µM (by protocol) | hit rate 0.98% among 190,000 | AID 463193;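 active means percentage of spot-positive cells more than 3 SD above its plate mean, without a fluorescence outlier flag or 80% toxicity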
# A number is an active result; - = inactive; . = no result shown; + = active, no number. Sampled rows, rich in hits. Any-hit rate of the full collection: about 9.2%.
SMILES,L major viab,Dynein transport,HCT116 bCat-KO,HCT116 PTEN-null,Autophagy HCS
CCOC(=O)N1CCN(CC(=O)Nc2ccc([N+](=O)[O-])cc2C(=O)Nc2ccccc2F)CC1,75,-,-,-,-
Cc1nn(-c2ccc(Cl)cc2)c(Cl)c1/C=C(\C#N)C(N)=O,-,-,-,-,-
Cc1ccc(O)c(/C=N/NC(=O)C2=NNC(c3ccccc3)(c3ccccc3)C2)c1,100.0,-,-,-,-
CCN1C(=O)S/C(=C/c2ccc(Sc3nc4ccccc4[nH]3)o2)C1=O,-,-,-,-,-
CC(C)CC(=O)NC(=S)Nc1cccc(NC(=O)c2ccccc2)c1,100.2,-,-,-,-
COC(=O)N/N=C/c1c(C)c(C(=O)c2ccc(F)cc2)n2ccccc12,-,-,-,-,-
COc1ccc(CNC(=O)c2noc3c2CCCCC3)cc1,-,-,-,-,-
CCOC(=O)c1ccc(S(=O)(=O)Nc2ccc3cn[nH]c3c2)cc1,68,-,-,-,-
O=C(c1ccccn1)N1CC=C(c2ccccc2)CC1,-,-,.,.,-
CCc1nc(N)c(C#N)c(-c2ccc(F)cc2)c1C,-,-,-,-,-
C#CCOCCOCCOCCNc1nc(N2CCN(C(=O)[C@H]([C@@H](C)CC)n3cc([C@@H](N)Cc4ccc(O)cc4)nn3)CC2)nc(N2CCN(C(=O)[C@H](CCCCN)n3cc([C@@H](N)CO)nn3)CC2)n1,-,-,.,.,-
COc1ccc(C2=NN(C(=O)c3cccc([N+](=O)[O-])c3)C(c3cccc([N+](=O)[O-])c3)C2)cc1 (stereo not drawn),53,-,-,-,-
Cc1ccc(-c2nc3c(=O)n(-c4ccccc4)c4c(c(=O)n(C)c(=O)n4C)c3o2)cc1,.,-,.,.,.
O=c1[nH]nc(N/N=C/c2ccccc2OC(F)F)c(=O)[nH]1,.,-,.,.,.
COc1ccccc1NC(=O)Nc1cc(NC(=O)Nc2ccccc2OC)c(C)nc1C,64,-,-,-,-
O=C(O)Cc1c(C(=O)O)nnn1-c1ccc(Cl)cc1Cl,-,-,.,.,-
Cc1ccc(C(NC(=O)/C=C\c2ccc3c(c2)OCO3)C(=O)Nc2ccc3c(c2)OCO3)cc1 (stereo not drawn),100,-,-,-,-
CC(C)(C)n1nc2c(c1NC(=O)c1ccccc1F)CS(=O)C2 (stereo not drawn),-,-,-,-,+
CCOc1ccc(N2C(=O)/C(=C\c3ccccc3OC)S(=O)(=O)C2c2cccc([N+](=O)[O-])c2)cc1 (stereo not drawn),50.0,-,-,-,-
CC(=O)Nc1ccc(S(=O)(=O)NNC(=O)c2cccc(Br)c2)cc1,-,-,.,.,-
CN(C)S(=O)(=O)c1ccc(C(=O)NCC(=O)N/N=C/c2ccccc2Cl)cc1,68.5,-,.,.,-
Cc1cccc(N(CC(=O)N/N=C/c2cc([N+](=O)[O-])ccc2Cl)S(C)(=O)=O)c1C,86,-,-,-,-
COc1ccc(-c2csc(C3=C(O)CN(C(C)C)C3=N)n2)cc1OC,72,-,.,.,-
CC(C)c1csc(CN2CCN(CCc3ccccc3)C(CCO)C2)n1 (stereo not drawn),88.8,-,.,.,-
COC(=O)c1cccc(NC(=O)CCc2cc(OC)c(OC)c(OC)c2)c1,59,-,-,-,-
SMILES,L major viab,Dynein transport,HCT116 bCat-KO,HCT116 PTEN-null,Autophagy HCS
CCC(=O)Nc1cccc(-n2nnnc2SCC(=O)c2ccc(C)c(C)c2)c1,99,-,-,-,-
COc1cc(S(=O)(=O)n2nc(C)cc2C)c(OC)cc1Cl,-,-,-,-,-
COc1ccc(C(=O)/C=C/C(=O)N(Cc2ccccc2OC)C(C(=O)NC2CCCCC2)c2ccncc2)c(O)c1 (stereo not drawn),99,-,-,-,-
Cc1scc(C(=O)N/N=C/c2ccc(OCC(C)C)cc2)c1C,87.7,-,-,-,-
Cc1ccc(NC(=O)c2cc(N3C(=O)CCC3=O)ccc2N2CCCCC2)cc1,-,-,.,.,-
O=C(/C(N=Nc1cccc([N+](=O)[O-])c1)=C(/O)c1ccc(Br)cc1)C(F)(F)F,.,-,.,.,.
O=C(OCC(=O)N1CCc2ccccc21)c1cccnc1Cl,-,-,-,-,-
CC[n+]1ccccc1/C=C/c1ccc(N(C)C)cc1,96,-,.,.,-
Nc1ccc(S(=O)(=O)Nc2ccc(Cl)nn2)cc1,.,-,.,.,.
Cc1oc(C(N)=O)nc1-c1ccccc1,.,-,.,.,.
COc1cc(CNCCSc2nnnn2C)cc(Br)c1OCc1ccccc1,56,-,.,.,-
COc1ccccc1NC(=O)Nc1cc(F)ccc1F,-,-,.,.,-
Cc1ccc2nc(SCC(=O)Nc3cc(C(F)(F)F)ccc3N3CCOCC3)[nH]c2c1,53.3,-,-,-,-
O=C(N/C(=C/c1ccc(Br)cc1)C(=O)N1CCCC1)c1cccs1,-,-,.,.,-
Cc1cc2c(cc1C)NC(c1nc3ccccc3[nH]1)C1=C(CC(C)(C)CC1=O)N2 (stereo not drawn),91.5,-,-,-,-
CCOc1ccc(N(CC(=O)NCC2CCCO2)S(=O)(=O)c2ccc(Cl)cc2)cc1 (stereo not drawn),70.2,-,-,-,-
CC1=C(C(=O)Nc2ccccc2)C(c2ccncc2)n2nnnc2N1 (stereo not drawn),57,-,-,-,-
C=CCc1ccccc1OCC(O)CN1CCN(C(=O)OCC)CC1 (stereo not drawn),67.6,-,-,-,.
COc1ccc(NC(=O)c2cccc(NC(=O)C(C)C)c2)c([N+](=O)[O-])c1,73,-,-,-,-
CC(C)CC1NC(=O)N(CC(=O)N2CCN(S(=O)(=O)c3ccccc3)CC2)C1=O (stereo not drawn),-,-,-,-,-
CCOc1ccc(N(Cc2nnc3n2CCCCC3)C(=O)Nc2cccc(C)c2)cc1,-,-,.,.,-
O=C(Nc1nc2ccccc2s1)C1CCN(S(=O)(=O)c2cc([N+](=O)[O-])ccc2Cl)CC1,.,-,.,.,.
Cc1sc(NC(=S)NC(=O)C2CCCCC2)c(C(N)=O)c1C,63.4,-,-,-,-
COc1cc(OC)cc(C(=O)Nc2cccc(C(C)=O)c2)c1,-,-,-,-,-
CC(=O)Nc1ccc(/C=C(\C#N)C(=O)NC2CCCCC2C)cc1 (stereo not drawn),-,-,.,.,-
SMILES,L major viab,Dynein transport,HCT116 bCat-KO,HCT116 PTEN-null,Autophagy HCS
Cc1ccc(NC(=O)c2cccc(OC(F)F)c2)c(OC(F)F)c1,-,-,-,-,-
COc1ccc(/C=N/n2c(SC)nnc2-c2ccccc2)c(OC)c1OC,-,-,-,-,-
CN1C/C(=C\c2ccc(N3CCOCC3)cc2)C(=O)/C(=C/c2ccc(N3CCOCC3)cc2)C1,100,-,2.9,2.2,-
Cc1ccc(Sc2ncnc3onc(C)c23)cc1,56,-,-,-,-
Cc1ccc(NC(=O)C2CC(=O)N(c3ccc4c5c(cccc35)CC4)C2)cc1 (stereo not drawn),-,-,-,-,-
Cc1cc2nc(N)sc2cc1[N+](=O)[O-],-,-,-,-,-
O=C(CCSCc1ccc(Cl)cc1)NCc1cccs1,-,-,.,.,-
CN1C(=O)C2(c3ccccc31)N(C)CC(c1ccccn1)C21SC(=S)N(Cc2ccco2)C1=O (stereo not drawn),100,-,-,-,-
C=CCNC(=S)N1CCN(Cc2ccccc2)CC1,-,-,.,.,-
CN(C)CC#CCOC(c1ccccc1)c1ccccc1,99,-,.,.,-
O=[N+]([O-])c1cc(C(F)(F)F)cc([N+](=O)[O-])c1NCCNC(=S)Nc1ccc(Cl)c(Cl)c1,.,-,.,.,.
CCn1c(/N=C/c2ccccc2NS(=O)(=O)c2ccc(C)cc2)nc2ccccc21,85,-,-,-,-
COc1ccc2cc(-c3cc(C(=O)OCC(=O)NC4CCS(=O)(=O)C4)c4ccccc4n3)ccc2c1 (stereo not drawn),60.0,-,-,-,-
CCCCC(=O)NC(c1ccco1)c1cc(Cl)c2cccnc2c1O (stereo not drawn),-,-,.,.,-
CCCCC(=O)Nc1cccc(NC(=S)NC(C)=O)c1,-,-,-,-,-
